Laboratory results as given in ChEMBL document CHEMBL4732107, “Synthesis and anticancer activity evaluation of naphthalene-substituted triazole spirodienones” (Eur J Med Chem, 2021).
Calls of active or inactive are those of the source. The rule behind the calls is not given here.

What was measured:
[1] = Acute toxicity in Kunming mouse assessed as clinical change in eyes at 40 mg/kg, ip administered as single dose; assay type: organism-based; settings: in vivo
Procedure, shortened: (§1)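 Kunming mice in four groups (n = 8, half male, half female) got one intraperitoneal dose of 10, 20 or 40 mg/kg, or vehicle. Body weights were recorded daily after dosing. Eyes, skin and fur were checked for clinical signs. Mortality was recorded. Mice were dissected to look for ascites and to assess liver volume.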

MDA-MB-231 [2] = test: Cell cycle arrest in human MDA-MB-231 cells assessed as accumulation at G2 phase at 1 uM measured after 24 hrs by propidium iodide staining based flow cytometry (reference value: 5.77%); assay type: functional
Procedure, shortened: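 MDA-MB-231 cells were seeded at 5 × 10^5 cells/mL and treated for 24 h. They were then trypsinized and washed twice in cold PBS. Cells were resuspended in PBS, stained with PI for 15 min at room temperature in the dark, and analyzed by flow cytometry.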

MDA-MB-231 [3] = test: Induction of apoptosis in human MDA-MB-231 cells assessed as viable cells at 1 uM measured after 24 hrs by annexin V-FITC/propidium iodide staining based flow cytometry (reference value: 90.9%); assay type: functional; settings: read-out: Activity
MDA-MB-231 [4] = test: Induction of apoptosis in human MDA-MB-231 cells assessed as necrotic cells at 0.1 uM measured after 24 hrs by annexin V-FITC/propidium iodide staining based flow cytometry (reference value: 4.74%); assay type: functional
[5] = Acute toxicity in Kunming mouse assessed as clinical change in fur at 40 mg/kg, ip administered as single dose; assay type: organism-based; settings: in vivo; procedure, shortened: as §1
4T1 = test: Induction of apoptosis in mouse 4T1 cells implanted in mouse at 2 mg/kg, ip administered daily for 12 days measured post last dose by H and E staining based microscopic analysis; assay type: functional, organism-based; settings: time 12.0 day
Procedure, shortened: (§2)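 Orthotopic 4T1-bearing mice (n = 6 per group) were dosed i.p. daily with vehicle, compound at 1 or 2 mg/kg, or doxorubicin at 1 mg/kg. At the end of treatment, tumors and major organs (liver, spleen) were harvested and photographed. Sections were H&E stained and examined by microscope.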

[6] = Acute toxicity in Kunming mouse assessed as mortality at 10 to 40 mg/kg, ip administered as single dose; assay type: organism-based; settings: in vivo, dose 10-40 mg/kg; procedure, shortened: as §1
[7] = Toxicity in mouse implanted with mouse 4T1 cells assessed as increase in spleen size at 2 mg/kg, ip administered daily for 12 days measured post last dose; assay type: organism-based; settings: in vivo, 288 h, time 12 day; procedure, shortened: as §2
[8] = Acute toxicity in Kunming mouse assessed as body weight loss at 40 mg/kg, ip administered as single dose; assay type: organism-based; settings: in vivo; procedure, shortened: as §1

## O=C1C=CC2(C=C1)OCC(=O)N2c1nc(-c2cccc3ccccc23)nn1-c1ccccc1
[1]
  Activity: Non-Toxic
MDA-MB-231 [2]
  Activity: 23.87%
MDA-MB-231 [3]
  viability at 1 µM: 35.7%
MDA-MB-231 [4]
  Activity: 5.16%
[5]
  Activity: Non-Toxic
4T1
  Activity: Active
[6]
  Activity: Non-Toxic
[7]
  Activity: Toxic
[8]
  Activity: Toxic
